Measurements published in paper PMC4201300 (Biochemistry, 2014).
Square brackets hold non-standard residues; d marks the D form. Peptide text beside a SMILES is read from it. pT = C[C@@H](OP(=O)(O)O)[C@H](N)C(=O)O

Experiments:
[1] = target: T1, Pellino2 FHA domain (amino acids 15–275 of Pellino2) (Homo sapiens, UniProt Q9HAT8); test: Fluorescence polarization peptide binding assay, Pellino2 FHA domain; details: for fold change in KD relative to pT141+3Y (preference for the pTxxY motif): binding weaker than for pT141+3Y, Figure 4A
T1 sequence (Q9HAT8 15-275): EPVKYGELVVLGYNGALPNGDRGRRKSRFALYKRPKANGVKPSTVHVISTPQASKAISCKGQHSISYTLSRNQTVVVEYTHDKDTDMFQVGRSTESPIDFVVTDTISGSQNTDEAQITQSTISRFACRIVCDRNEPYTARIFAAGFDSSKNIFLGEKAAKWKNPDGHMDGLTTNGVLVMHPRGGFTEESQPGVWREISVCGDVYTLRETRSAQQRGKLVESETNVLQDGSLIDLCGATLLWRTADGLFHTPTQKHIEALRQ

[2] = target: Pellino2 FHA domain, 15-275 (UniProt Q9HAT8); test: fluorescence polarization titration; details: reference: pT141+3S peptide (native S144); sites S144
Pellino2 FHA domain, 15-275, sequence (Q9HAT8 whole entry, looked up, the tested form may be a part): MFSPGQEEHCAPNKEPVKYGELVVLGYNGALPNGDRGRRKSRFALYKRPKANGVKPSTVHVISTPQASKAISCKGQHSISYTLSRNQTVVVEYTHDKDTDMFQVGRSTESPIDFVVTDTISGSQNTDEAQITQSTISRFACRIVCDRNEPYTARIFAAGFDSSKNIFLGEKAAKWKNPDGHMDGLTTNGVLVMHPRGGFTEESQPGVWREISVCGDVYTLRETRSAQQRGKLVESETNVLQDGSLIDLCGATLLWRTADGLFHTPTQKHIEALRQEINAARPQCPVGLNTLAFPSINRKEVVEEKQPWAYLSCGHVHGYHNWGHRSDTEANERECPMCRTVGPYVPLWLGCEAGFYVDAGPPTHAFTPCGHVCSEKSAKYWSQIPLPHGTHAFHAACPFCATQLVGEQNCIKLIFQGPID

[3] = target: T2, Pellino1 FHA domain (amino acids 2–287) (Mus musculus, UniProt Q8C669); test: Fluorescence polarization peptide binding assay, Pellino1 FHA domain; details: ratio of KD values
T2 sequence (Q8C669 2-287): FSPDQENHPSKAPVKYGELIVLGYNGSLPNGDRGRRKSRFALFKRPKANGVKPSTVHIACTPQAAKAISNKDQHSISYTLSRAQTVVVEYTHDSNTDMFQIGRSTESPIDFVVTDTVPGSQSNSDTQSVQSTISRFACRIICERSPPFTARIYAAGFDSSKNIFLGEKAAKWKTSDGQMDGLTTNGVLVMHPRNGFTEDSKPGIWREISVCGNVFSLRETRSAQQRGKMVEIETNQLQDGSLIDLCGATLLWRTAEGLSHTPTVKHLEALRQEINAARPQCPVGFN
Outline: (§1)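 His6-tagged FHA domains were expressed in E. coli BL21(DE3) pLys. The tag was removed with TEV during dialysis (4 °C for Pellino1, 22 °C for Pellino3a/3b), then cation exchange (pH 6 Pellino1/3b, pH 5.5 Pellino3a) and gel filtration. 50 nM N-terminally fluorescein-labelled phosphopeptide was titrated with 0–190 μM domain in PBS pH 7.4 at 25 °C. Baseline-corrected polarization was fit to a simple isotherm; mean KD from ≥3 experiments, expressed relative to pT141+3Y KD.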

[4] = target: T3, Pellino3a FHA domain (amino acids 40–305) (Homo sapiens, UniProt Q8N2H9); test: Fluorescence polarization peptide binding assay, Pellino3a FHA domain; details: ratio of KD values
T3 sequence (Q8N2H9 40-305): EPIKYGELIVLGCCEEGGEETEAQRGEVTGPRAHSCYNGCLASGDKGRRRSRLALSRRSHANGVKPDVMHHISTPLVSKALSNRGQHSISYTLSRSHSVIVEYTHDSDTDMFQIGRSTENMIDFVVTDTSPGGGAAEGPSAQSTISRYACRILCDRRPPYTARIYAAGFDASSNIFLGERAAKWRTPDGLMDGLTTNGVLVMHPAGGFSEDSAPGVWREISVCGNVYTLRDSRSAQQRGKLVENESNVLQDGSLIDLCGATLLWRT
Outline: as §1

[5] = target: T4, Pellino3b FHA domain (amino acids 2–304) (Homo sapiens, UniProt Q8N2H9); test: Fluorescence polarization peptide binding assay, Pellino3b FHA domain; details: ratio of KD values
T4 sequence (Q8N2H9 2-304 isoform Q8N2H9-2): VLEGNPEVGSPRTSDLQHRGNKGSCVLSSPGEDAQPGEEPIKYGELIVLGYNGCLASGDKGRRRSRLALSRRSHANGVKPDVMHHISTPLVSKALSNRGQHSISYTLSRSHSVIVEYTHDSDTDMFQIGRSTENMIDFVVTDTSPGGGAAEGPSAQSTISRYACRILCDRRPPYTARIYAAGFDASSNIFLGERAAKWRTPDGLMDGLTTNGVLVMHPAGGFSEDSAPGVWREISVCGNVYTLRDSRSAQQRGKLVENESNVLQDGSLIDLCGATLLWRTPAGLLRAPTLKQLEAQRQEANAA
Outline: as §1

Pellino2 = Pellino2 (UniProt Q9HAT8); test: GST pull-down from lysate, Xpress and pT blots; details: reference: wild-type IRAK1-197; sites T141
[6] = target: IRAK1pT141 peptide (amino acids 137–145 of IRAK1 with phosphothreonine at 141) (human) (UniProt P51617); test: fluorescence polarisation
IRAK1pT141 peptide (amino acids 137–145 of IRAK1 with phosphothreonine at 141) (human), sequence (P51617 whole entry, looked up, the tested form may be a part): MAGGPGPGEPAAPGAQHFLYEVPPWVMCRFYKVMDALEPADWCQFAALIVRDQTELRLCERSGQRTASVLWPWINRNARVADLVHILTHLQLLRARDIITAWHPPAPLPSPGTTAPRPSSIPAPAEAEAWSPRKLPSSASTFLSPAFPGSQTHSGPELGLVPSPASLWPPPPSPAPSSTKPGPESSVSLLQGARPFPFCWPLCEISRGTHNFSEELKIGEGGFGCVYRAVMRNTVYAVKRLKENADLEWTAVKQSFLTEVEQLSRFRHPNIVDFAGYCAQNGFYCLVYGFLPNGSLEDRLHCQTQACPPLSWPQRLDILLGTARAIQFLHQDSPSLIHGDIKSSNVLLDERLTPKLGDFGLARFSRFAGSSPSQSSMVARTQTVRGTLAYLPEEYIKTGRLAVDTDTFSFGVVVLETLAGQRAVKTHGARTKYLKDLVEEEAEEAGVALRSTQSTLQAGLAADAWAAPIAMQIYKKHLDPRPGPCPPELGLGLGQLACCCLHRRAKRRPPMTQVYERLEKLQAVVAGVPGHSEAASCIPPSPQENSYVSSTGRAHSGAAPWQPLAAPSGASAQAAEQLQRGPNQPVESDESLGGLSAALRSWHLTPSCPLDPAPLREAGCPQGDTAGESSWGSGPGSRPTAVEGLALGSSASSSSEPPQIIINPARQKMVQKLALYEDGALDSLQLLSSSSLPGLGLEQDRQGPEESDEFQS

[7] = target: scrambled version of the pT141 peptide; test: fluorescence polarisation
[8] = target: T5, Pellino2 FHA domain (amino acids 15–275 of Pellino2) (human, UniProt Q9HAT8 15-275); test: fluorescence polarisation
T5 sequence (looked up): T1 sequence (Q9HAT8 15-275)

[9] = target: T6, Pellino1 FHA domain (amino acids 2–287, mouse) (mouse, UniProt Q8C669 2-287); test: fluorescence polarisation
T6 sequence (looked up): T2 sequence (Q8C669 2-287)

[10] = target: T7, Pellino3b FHA domain (amino acids 2–304) (human, UniProt Q8N2H9-2 2-304); test: fluorescence polarisation
T7 sequence (looked up): T4 sequence (Q8N2H9 2-304 isoform Q8N2H9-2)

CC(C)C[C@H](NC(=O)[C@H](Cc1ccccc1)NC(=O)[C@@H](NC(=O)[C@H](CO)NC(=O)[C@H](CO)NC(=O)[C@H](C)NC(=O)[C@H](CO)NC(=O)[C@@H](N)Cc1ccc(O)cc1)[C@@H](C)OP(=O)(O)O)C(=O)N[C@@H](Cc1ccc(O)cc1)C(=O)N1CCC[C@H]1C(N)=O [IRAK1pT141+3Y] (H-YSASS[pT]FLYP-NH2; N-terminus assumed)
KD fold stronger than that for pT141+3S ([1]; ratio of KD values): 4.6 fold

IRAK1 137-145 (from UniProt P51617) pT141+3D peptide
fold change (fold weaker KD) [2]: 5

CC(C)C[C@H](NC(=O)[C@H](Cc1ccccc1)NC(=O)[C@@H](NC(=O)[C@H](CO)NC(=O)[C@H](CO)NC(=O)[C@H](C)NC(=O)[C@H](CO)NC(=O)[C@@H](N)Cc1ccc(O)cc1)[C@@H](C)OP(=O)(O)O)C(=O)N[C@@H](CC(=O)O)C(=O)N1CCC[C@H]1C(N)=O [IRAK1pT141+3D] (H-YSASS[pT]FLDP-NH2; N-terminus assumed)
times weaker binding than for the pT141+3Y peptide [3]: at least 13 times | fold change in KD relative to pT141+3Y (preference for the pTxxY motif) [1]: 23 fold | times weaker binding than for the pT141+3Y peptide [4]: at least 13 times | times weaker binding than for the pT141+3Y peptide [5]: at least 13 times

CC[C@H](C)[C@H](NC(=O)[C@H](CC(C)C)NC(=O)[C@H](Cc1ccccc1)NC(=O)[C@@H](NC(=O)[C@H](CO)NC(=O)[C@H](CO)NC(=O)[C@H](C)NC(=O)[C@H](CO)NC(=O)[C@@H](N)Cc1ccc(O)cc1)[C@@H](C)OP(=O)(O)O)C(=O)N1CCC[C@H]1C(N)=O [IRAK1pT141+3I] (H-YSASS[pT]FLIP-NH2; N-terminus assumed)
fold change in KD relative to pT141+3Y (preference for the pTxxY motif) [1]: 12 fold

IRAK1 1-197 (from UniProt P51617) T141A
binding against the reference (Pellino2): weaker

Pellino2 FHA domain (amino acids 15–275 of Pellino2) (from UniProt Q9HAT8 15-275) (domain or fragment)
Kd [6]: 820 nM

B1: Pellino2 FHA domain (amino acids 15–275 of Pellino2) (domain or fragment)
chain: T1 sequence (Q9HAT8 15-275)
fold weaker affinity than for pT141 [7]: > 100 fold

fluorescein-YSSAS[pT]FLYP-NH2 (also: fluorescein: FITC or 5,6-FAM) [pT141+3Y peptide (IRAK1pT141 with tyrosine at position +3)]
Kd [8]: 180 nM | Kd [9]: 770 nM | binding result [10]: binds

fluorescein-YSSAS[pT]FLIP-NH2 (also: fluorescein: FITC or 5,6-FAM) [pT141+3I peptide (IRAK1pT141 with isoleucine at position +3)]
Kd [9]: 1800 nM | binding result [10]: binds
